Published values pooled from the literature.
Protocols differ between the studies behind these lines.
Target: SRSF protein kinase 1 (SRPK1, Homo sapiens, UniProt Q96SB4)

O=c1[nH]c2ccccc2n1C1CCN(Cc2ccc(-c3[nH]c4cc5ncnc5cc4nc3-c3ccccc3)cc2)CC1 — remaining signal (cell-free assay; 0.5 µM): 106%
C#Cc1n[nH]c2c(-c3cn([C@@H](C)c4ccccn4)c(=O)[nH]c3=O)cc(F)cc12 — inhibition (enzyme activity, inhibitor; 0.1 µM): 3.3%
Cn1cncc1[C@](O)(COc1ccc(C#N)cc1-c1ccc(OC(F)(F)F)cc1)c1ccc(C#N)cc1 — remaining binding (cell-free assay, competition with immobilised ligand; 1 µM): 70%
COc1ncccc1-c1cnn2ccc(N3CCN(C(=O)OC(C)C)CC3)nc12 — remaining binding (binding, competition with immobilised ligand; 1 µM): 19%
Cn1cc(-c2cccc(N3CCc4c(sc5c4CC(C)(C)C5)C3=O)c2CO)cc(Nc2ccncn2)c1=O — inhibition (enzyme activity, inhibitor; 1 µM): 5%
CC(C)(C)c1cc(C=C(C#N)C#N)cc(Br)c1O — remaining activity (enzyme activity, inhibitor; 0.5 µM): 101%
Cn1cc(-c2cc(F)cc(N3CCn4c(cc5c4CCCC5)C3=O)c2CO)cc(Nc2ccc(N3CCN(C4COC4)CC3)cn2)c1=O — inhibition (enzyme activity, inhibitor; 0.1 µM): 14%
Cc1nn(C)cc1-c1nc2c(N3CCN(Cc4ccc(Cl)cc4)CC3)c(Cl)cnc2[nH]1 — remaining binding (binding, competition with immobilised ligand; 1 µM): 7.8%
C#Cc1n[nH]c2c(-c3cn([C@@H](C)c4ccccc4)c(=O)[nH]c3=O)cc(F)cc12 — inhibition (enzyme activity, inhibitor; 0.1 µM): 3.1%
COc1cc(Nc2ncc(F)c(Nc3ccc4c(n3)NC(=O)C(C)(C)O4)n2)cc(OC)c1OC — inhibition (binding; 10 µM): 87%
